Source: ChEMBL document CHEMBL3352121, “Modulation of Activity Profiles for Largazole-Based HDAC Inhibitors through Alteration of Prodrug Properties” (ACS Med Chem Lett, 2014)

What was measured:
[1] = target: T1, Polyamine deacetylase HDAC10 (Homo sapiens, UniProt Q969S8); assay: Inhibition of HDAC10 (unknown origin) incubated for 30 mins in presence of BSA and DTT by fluorescence assay
T1 sequence (Q969S8 whole entry): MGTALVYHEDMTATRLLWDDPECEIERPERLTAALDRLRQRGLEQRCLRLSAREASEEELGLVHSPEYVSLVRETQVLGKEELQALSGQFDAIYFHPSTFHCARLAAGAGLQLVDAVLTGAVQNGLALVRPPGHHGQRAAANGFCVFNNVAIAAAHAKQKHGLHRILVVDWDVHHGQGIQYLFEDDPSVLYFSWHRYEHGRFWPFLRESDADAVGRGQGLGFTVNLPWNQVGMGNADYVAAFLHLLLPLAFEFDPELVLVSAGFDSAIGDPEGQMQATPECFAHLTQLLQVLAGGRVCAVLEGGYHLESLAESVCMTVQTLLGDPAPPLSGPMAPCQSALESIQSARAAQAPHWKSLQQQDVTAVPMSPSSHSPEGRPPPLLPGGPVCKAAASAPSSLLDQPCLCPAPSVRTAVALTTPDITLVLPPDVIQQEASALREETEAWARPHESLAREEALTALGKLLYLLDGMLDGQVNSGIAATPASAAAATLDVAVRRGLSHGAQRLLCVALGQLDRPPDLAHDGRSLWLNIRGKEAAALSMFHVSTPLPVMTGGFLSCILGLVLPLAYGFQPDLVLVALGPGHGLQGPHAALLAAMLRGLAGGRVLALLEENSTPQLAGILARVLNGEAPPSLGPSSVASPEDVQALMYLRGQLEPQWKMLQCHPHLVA
Outline: (§1)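 Purified HDAC isoforms were tested up to a maximum of 1 μM. IC50 values are averages of duplicate experiments. Disulfide compounds were pretreated with DTT to reduce the disulfide bond.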

[2] = target: Histone deacetylase 9 (Homo sapiens, UniProt Q9UKV0); assay: Inhibition of HDAC9 (unknown origin) at 1 uM incubated for 30 mins in presence of BSA and DTT by fluorescence assay; outline: as §1
Chain of Histone deacetylase 9 (Q9UKV0 whole entry): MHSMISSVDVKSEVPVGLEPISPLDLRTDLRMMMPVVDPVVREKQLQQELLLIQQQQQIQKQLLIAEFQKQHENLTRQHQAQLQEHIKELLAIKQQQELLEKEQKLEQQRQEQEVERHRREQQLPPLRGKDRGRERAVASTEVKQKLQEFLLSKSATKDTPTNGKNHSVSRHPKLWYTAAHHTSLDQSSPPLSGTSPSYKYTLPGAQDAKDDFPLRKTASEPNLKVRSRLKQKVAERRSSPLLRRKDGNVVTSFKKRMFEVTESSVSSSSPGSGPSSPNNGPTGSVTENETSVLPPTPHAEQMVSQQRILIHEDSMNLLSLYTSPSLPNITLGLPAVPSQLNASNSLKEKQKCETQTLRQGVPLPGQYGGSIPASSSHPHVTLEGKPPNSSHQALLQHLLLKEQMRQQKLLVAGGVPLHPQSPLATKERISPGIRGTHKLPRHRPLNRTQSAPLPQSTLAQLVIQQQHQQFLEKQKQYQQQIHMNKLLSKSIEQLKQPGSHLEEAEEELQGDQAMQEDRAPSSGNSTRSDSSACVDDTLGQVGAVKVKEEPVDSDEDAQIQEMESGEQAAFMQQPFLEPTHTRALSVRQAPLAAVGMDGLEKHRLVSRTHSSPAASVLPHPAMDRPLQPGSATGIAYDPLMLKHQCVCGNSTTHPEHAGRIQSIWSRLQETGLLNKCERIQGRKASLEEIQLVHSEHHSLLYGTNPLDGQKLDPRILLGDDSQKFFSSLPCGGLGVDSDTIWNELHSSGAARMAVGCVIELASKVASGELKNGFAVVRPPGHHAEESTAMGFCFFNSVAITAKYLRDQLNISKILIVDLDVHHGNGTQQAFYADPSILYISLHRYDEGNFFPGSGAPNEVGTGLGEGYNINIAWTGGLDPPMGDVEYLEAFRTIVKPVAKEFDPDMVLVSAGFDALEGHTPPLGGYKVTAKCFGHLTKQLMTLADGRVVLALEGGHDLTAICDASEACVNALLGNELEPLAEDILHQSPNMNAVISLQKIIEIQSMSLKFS

[3] = target: Histone deacetylase 5 (Homo sapiens, UniProt Q9UQL6); assay: Inhibition of HDAC5 (unknown origin) at 1 uM incubated for 30 mins in presence of BSA and DTT by fluorescence assay; outline: as §1
Chain of Histone deacetylase 5 (Q9UQL6 whole entry): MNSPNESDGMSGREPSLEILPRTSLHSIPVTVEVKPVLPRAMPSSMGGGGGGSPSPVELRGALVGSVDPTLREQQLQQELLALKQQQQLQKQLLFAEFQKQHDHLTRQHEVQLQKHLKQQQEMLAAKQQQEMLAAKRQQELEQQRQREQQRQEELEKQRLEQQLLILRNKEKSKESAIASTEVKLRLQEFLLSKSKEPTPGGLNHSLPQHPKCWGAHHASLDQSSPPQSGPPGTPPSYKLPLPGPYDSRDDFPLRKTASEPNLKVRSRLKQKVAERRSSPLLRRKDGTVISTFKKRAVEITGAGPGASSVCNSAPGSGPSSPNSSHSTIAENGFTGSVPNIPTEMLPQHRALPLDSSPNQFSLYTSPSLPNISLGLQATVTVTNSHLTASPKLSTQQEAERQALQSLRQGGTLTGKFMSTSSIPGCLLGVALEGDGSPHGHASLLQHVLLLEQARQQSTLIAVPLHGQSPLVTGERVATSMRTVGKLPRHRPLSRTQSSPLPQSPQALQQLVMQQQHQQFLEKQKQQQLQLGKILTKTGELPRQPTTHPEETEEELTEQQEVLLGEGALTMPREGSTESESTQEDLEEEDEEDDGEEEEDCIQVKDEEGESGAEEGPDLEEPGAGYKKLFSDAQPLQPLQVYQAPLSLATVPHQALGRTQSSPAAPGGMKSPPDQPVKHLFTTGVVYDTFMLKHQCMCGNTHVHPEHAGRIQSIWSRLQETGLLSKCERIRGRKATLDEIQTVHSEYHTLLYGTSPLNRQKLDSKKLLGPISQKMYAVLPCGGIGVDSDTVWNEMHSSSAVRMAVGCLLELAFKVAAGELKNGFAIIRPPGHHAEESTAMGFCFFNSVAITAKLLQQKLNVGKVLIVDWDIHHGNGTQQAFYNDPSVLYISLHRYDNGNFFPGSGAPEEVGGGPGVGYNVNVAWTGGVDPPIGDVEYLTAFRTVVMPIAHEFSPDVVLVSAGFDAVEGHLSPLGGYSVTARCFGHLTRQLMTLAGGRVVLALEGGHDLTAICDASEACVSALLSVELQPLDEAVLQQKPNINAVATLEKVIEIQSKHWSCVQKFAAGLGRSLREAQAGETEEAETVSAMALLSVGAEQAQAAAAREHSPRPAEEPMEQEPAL

[4] = target: T2, Histone deacetylase 7 (Homo sapiens) (UniProt Q8WUI4); assay: Inhibition of HDAC7 (unknown origin) at 1 uM incubated for 30 mins in presence of BSA and DTT by fluorescence assay; outline: as §1
T2 sequence (whole entry): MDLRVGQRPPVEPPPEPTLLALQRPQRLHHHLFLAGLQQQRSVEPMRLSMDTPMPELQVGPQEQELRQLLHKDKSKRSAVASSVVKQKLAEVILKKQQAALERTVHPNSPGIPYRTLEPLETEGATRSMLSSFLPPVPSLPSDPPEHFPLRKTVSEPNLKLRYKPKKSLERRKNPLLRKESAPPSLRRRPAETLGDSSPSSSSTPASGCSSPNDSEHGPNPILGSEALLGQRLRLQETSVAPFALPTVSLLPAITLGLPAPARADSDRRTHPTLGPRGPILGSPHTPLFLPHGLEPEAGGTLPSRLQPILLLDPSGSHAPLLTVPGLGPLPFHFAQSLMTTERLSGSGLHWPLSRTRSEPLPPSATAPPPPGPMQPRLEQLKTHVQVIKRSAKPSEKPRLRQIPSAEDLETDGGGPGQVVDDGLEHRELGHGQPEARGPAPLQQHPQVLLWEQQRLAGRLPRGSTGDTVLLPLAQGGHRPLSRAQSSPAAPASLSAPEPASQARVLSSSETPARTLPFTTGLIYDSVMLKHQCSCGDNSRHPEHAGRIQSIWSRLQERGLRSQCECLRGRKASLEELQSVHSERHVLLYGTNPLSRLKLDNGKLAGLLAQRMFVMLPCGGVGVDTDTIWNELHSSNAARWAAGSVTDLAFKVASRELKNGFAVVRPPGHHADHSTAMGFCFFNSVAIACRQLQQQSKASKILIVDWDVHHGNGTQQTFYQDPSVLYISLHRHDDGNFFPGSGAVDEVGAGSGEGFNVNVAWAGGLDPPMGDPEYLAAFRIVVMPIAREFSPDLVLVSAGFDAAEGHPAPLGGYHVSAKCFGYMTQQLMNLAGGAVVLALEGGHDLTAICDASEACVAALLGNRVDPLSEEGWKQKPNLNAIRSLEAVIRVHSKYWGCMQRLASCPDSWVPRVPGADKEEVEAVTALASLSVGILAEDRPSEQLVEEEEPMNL

[5] = target: T3, Protein deacetylase HDAC6 (Homo sapiens) (UniProt Q9UBN7); conditions: 1 uM
T3 sequence (whole entry): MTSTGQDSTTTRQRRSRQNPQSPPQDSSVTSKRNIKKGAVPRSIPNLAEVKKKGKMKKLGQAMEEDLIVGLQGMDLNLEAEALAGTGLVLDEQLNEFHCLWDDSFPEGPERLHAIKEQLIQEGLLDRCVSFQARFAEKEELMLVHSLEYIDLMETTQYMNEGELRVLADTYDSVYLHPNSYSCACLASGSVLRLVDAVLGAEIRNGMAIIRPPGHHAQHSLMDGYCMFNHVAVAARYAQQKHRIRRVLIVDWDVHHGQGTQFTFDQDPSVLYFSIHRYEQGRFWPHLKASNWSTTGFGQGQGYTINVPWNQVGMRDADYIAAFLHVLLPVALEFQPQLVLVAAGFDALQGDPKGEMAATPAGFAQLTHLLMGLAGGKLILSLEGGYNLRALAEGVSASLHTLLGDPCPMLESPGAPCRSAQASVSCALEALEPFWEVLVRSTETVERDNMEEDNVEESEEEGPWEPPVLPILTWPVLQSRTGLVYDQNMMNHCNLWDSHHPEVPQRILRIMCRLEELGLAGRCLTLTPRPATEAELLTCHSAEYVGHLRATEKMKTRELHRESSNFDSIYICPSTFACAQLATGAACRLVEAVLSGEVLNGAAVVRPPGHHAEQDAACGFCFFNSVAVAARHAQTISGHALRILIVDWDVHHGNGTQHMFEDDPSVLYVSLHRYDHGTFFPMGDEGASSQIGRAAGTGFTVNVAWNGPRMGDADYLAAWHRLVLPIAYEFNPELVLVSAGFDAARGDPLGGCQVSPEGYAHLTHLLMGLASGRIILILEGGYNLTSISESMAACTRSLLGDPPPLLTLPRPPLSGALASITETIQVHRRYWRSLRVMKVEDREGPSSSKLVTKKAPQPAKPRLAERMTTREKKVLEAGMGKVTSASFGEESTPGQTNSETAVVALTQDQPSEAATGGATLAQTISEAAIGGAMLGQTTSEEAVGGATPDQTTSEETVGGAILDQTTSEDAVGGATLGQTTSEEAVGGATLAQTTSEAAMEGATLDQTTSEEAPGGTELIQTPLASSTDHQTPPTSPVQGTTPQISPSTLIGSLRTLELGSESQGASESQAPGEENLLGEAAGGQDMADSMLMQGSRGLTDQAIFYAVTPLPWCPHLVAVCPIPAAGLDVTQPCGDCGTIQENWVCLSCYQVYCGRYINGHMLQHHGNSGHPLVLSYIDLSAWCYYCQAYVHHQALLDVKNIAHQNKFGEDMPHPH

[6] = target: T4, Histone deacetylase 8 (Homo sapiens) (UniProt Q9BY41); assay: Inhibition of HDAC8 (unknown origin) at 1 uM incubated for 30 mins in presence of BSA and DTT by fluorescence assay; outline: as §1
T4 sequence (whole entry): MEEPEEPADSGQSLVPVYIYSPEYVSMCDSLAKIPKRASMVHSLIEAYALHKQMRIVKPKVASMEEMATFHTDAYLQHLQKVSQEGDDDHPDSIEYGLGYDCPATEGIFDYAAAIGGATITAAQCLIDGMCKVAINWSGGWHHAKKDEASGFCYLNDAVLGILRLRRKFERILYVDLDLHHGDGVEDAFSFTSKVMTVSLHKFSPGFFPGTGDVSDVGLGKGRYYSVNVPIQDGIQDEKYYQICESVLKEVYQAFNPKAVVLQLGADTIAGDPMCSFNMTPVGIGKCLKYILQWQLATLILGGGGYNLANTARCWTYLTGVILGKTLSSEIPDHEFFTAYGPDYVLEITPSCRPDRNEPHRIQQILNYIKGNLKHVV

[7] = target: Histone deacetylase 1 (Homo sapiens, UniProt Q13547); assay: Inhibition of HDAC1 (unknown origin) incubated for 30 mins in presence of BSA and DTT by fluorescence assay
Chain of Histone deacetylase 1 (Q13547 whole entry): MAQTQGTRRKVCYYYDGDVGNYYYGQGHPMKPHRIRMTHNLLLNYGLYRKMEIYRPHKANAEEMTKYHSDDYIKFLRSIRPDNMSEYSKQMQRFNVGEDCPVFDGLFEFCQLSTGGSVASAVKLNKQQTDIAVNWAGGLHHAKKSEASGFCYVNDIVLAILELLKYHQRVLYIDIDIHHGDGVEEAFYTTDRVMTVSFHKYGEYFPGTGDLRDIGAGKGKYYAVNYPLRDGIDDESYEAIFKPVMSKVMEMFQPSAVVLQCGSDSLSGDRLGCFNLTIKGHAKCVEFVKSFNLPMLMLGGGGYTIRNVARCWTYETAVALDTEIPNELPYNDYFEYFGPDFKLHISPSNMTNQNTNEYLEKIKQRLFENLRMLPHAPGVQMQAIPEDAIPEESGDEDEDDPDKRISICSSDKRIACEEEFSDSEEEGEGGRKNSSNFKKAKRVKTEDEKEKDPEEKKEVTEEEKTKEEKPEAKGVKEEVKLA

C/C=C1\NC(=O)[C@H]2CSSCC/C=C/[C@H](CC(=O)N[C@H](C(C)C)C(=O)N2)OC(=O)[C@H](C(C)C)NC1=O [ROMIDEPSIN]
IC50 [1]: 0.9 nM
inhibition [2]: 45%
inhibition [3]: 22%
inhibition [4]: 34%
inhibition [5]: 45%
inhibition [6]: 36%
IC50 [7]: 0.8 nM
